Values joined by “and” are separate entries in the source; they are usually repeats but may differ in a detail not shown here. Equal entries are not always repeated.
tested on: Candida glabrata growth in glycerol medium, OD600, 48 h; test: C. glabrata respiratory growth inhibitors tested alone – glycerol medium, OD600, dry powder, set 4, dose response (AID 624014)
How it was run: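 buffer or medium = CSM-glycerol medium | test system = Candida glabrata yeast cells, whole-organism growth assay | control set = amphotericin B at 10 µM as positive control | measured by = absorbance at 600 nm (OD600) as growth measure | schedule = compound exposure 48 h at 30 °C, static, humidified | doses = compounds delivered into wells by pin transfer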

| SMILES | AC50 |
| --- | --- |
| CCOC(=O)N1C(=O)C2(CCCCC2)N(c2ccc(C)cc2)C1=S | 31.8 nM and 22.4 nM |
| CCOC(=O)N1C(=O)C2(CCCCC2)N(c2ccc(C#N)cc2)C1=S | 27.8 nM |
| CCOC(=O)N1C(=O)C2(CCCCC2)N(c2ccccc2)C1=S | 19.4 nM |
| C/C=C/[C@@H]1[C@H]2C[C@@H](C)CC[C@@H]2C(C)=C[C@H]1C(=O)c1c(O)c(-c2ccc(O)cc2)c[nH]c1=O | 2450 nM |
| CCOC(=O)N1C(=O)C2(CCCCC2)N(c2cccc(C)c2)C1=S | 23.9 nM |
| CCOC(=O)N1C(=O)C2(CCCCC2)N(c2ccc(Cl)cc2)C1=S | 13.8 nM |
| CC1/C=C/C=C\C=C\C=C\C=C\C=C\C=C\C(O[C@H]2OC(C)C(O)C(N)C2O)CC2OC(O)(CC(O)CC(O)C(O)CCC(O)CC(O)CC(=O)OC(C)C(C)C1O)CC(O)C2C(=O)O (stereo partly drawn) | 602 nM |
| CCOC(=O)N1C(=O)C2(CCCCC2)N(c2ccc(F)cc2)C1=S | 6.16 nM |

Reference: PubChem BioAssay AID624014 (Broad Institute, 2012)
